High-throughput results (PubChem BioAssay)
FXIIa inh 1536 – factor XIIa (human) inhibition | P00748 | purified FXIIa, Boc-QGR-AMC fluorogenic substrate, 2 h | inhibition, % at 5 µM | 0.3% of 220,000 active; in the data active = inhibition above about 40%;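 note: 0% = enzyme with no compound and 100% = blank without enzyme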
hK5 inh – inhibitors of human kallikrein 5. recombinant hK5, fluorogenic AMC substrate cleavage. 0.59% of 210,000 active. inhibition, % at 5 µM;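 active = inhibition of 40% or more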;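 note: 0% = enzyme controls without compound and 100% = no-enzyme blanks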
STAT3 act – STAT3 signaling activation. U3A cells, IL-6 STAT3-luciferase reporter, luminescence; 100% = signal with IL-6 EC80 alone. activation (% of control), % at 5.6 µM. 0.91% of 190,000 active. AID 871;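 active = activation above the screen-wide mean of compound activation plus 3 SD, cut at about 130% in these data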;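 note: 0% = background luminescence of wells with medium and substrate only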
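Test system: STAT3-luciferase reporter U3A cells; Detection: reporter luminescence signal; Times: 1 h compound pre-exposure, 6 h IL-6 stimulation, 37 °C; Benchmarks: IL-6-only high control; Also added: IL-6 stimulus at 33 ng/mL final.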
AHR act – activators of human aryl hydrocarbon receptor; activation, % at 5 µM; P35869; AID 2796; AHR-responsive luciferase reporter cells, luminescence; 2.5% of 320,000 active; in the data active = activation above about 47%;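 note: 0% = vehicle wells and 100% = reference agonist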
Target sequence (P35869 whole entry, looked up): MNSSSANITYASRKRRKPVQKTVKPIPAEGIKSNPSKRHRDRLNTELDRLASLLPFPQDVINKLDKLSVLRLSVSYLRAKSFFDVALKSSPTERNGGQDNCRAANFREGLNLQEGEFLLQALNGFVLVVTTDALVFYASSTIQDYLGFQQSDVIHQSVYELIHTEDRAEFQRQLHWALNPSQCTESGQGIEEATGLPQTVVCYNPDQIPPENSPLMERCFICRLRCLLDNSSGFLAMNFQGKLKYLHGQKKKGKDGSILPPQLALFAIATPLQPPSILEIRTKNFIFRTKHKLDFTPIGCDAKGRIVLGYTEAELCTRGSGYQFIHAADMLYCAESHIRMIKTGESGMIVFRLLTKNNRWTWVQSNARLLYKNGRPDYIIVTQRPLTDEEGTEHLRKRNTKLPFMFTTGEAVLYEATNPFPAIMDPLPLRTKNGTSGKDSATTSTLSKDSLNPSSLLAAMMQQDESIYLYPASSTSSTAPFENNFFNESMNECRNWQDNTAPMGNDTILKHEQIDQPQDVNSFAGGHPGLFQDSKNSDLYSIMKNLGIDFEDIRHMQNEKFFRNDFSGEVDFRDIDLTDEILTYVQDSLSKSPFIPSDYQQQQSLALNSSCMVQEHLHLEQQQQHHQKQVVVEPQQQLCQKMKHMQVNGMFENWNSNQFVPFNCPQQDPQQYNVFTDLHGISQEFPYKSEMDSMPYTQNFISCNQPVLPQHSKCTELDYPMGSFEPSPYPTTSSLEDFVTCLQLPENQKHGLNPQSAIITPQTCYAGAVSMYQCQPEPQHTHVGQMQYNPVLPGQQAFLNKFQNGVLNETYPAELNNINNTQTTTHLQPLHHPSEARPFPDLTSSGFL
FXIa inh – blocks human coagulation factor XIa protease activity; purified FXIa, Boc-Glu-Ala-Arg-AMC fluorogenic substrate; 0.14% of 220,000 active; inhibition, % at 5 µM; P03951;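 active = inhibition of at least 40%; inactive = inhibition below 40%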;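 note: fluorescence of freed AMC excited at 355 nm; 0% = enzyme without compound and 100% = no enzyme blank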
Thrombin inh – inhibitors of human thrombin. P00734. alpha-thrombin, Boc-VPR-AMC fluorogenic substrate cleavage. inhibition, % at 5 µM. 0.26% of 220,000 active. AID 1046;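 active = inhibition at or above 40%; inactive = inhibition below 40%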;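 note: 0% = enzyme with no compound and 100% = wells without enzyme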
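Assay system: human alpha-thrombin enzyme. Reagent: Boc-VPR-AMC substrate, 15 µM final. Compound dosing: one concentration per compound, 5 µM, with 0.2% DMSO. Incubation: room-temperature reaction. Technique: AMC fluorescence, 355/460 nm. Measure: % inhibition relative to enzyme controls and enzyme-free blanks.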
AHR act cf – human AHR activation, confirmation. 87% of 2,300 active. shares compounds with AHR act. activation, % at 9 µM. human cells, AHR-responsive luciferase reporter, luminescence; in the data active = activation above about 49%;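 note: HepG2 hepatoma cells carrying a DRE-driven firefly luciferase reporter; 0% = vehicle wells and 100% = reference agonist wells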
PXR act counter – PXR activation, counter-screen for AHR activators | AID 434939 | 88% of 2,300 active | activation, % at 11.6 µM | shares compounds with AHR act | cell-based PXR reporter, luciferase luminescence; in the data active = activation above about 11%;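 note: human hepatoma DPX-2 cells expressing full-length human PXR; 0% = DMSO and 100% = reference agonist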
Numbers without * were called inactive; / = not tested or not shown. This is a sample that favours compounds with a hit; in the whole collection about 3.5% have one here.

SMILES	FXIIa inh 1536	hK5 inh	STAT3 act	AHR act	FXIa inh	Thrombin inh	AHR act cf	PXR act counter
O=C1NC(=Nc2ccccc2)/C(=C/c2ccco2)S1	7	-2	80	84*	7	2	34	20*
Cc1[nH]c2ccccc2c1C(=O)/C=C/c1ccccc1	15	18	99	166*	4	-4	140*	200*
Nc1nonc1C(=O)N/N=C/c1ccc(-c2ccc(Cl)c(C(=O)O)c2)o1	/	-6	109	4	-2	-6	/	/
CC(=O)Nc1nc(C)c(-c2csc(Nc3ccccn3)n2)s1	3	-3	112	116*	-4	-1	108*	32*
c1ccc(N2CCN(c3nc4ccccc4n4cnnc34)CC2)cc1	13	0	97	39	4	-5	/	/
N/C(=N\OC(=O)c1cc(Cl)ccc1Cl)c1ccccn1	4	1	70	122*	-1	1	64*	17*
Fc1ccc2nc3[nH]c4ccccc4c3nc2c1	11	13	135*	134*	-1	0	189*	21*
COc1ccc(N(CC(=O)N/N=C/c2ccc(F)cc2)S(=O)(=O)c2ccccc2)cc1	/	/	/	6	/	/	/	/
OCCOCCn1c(CCNc2nc(-c3ccc(F)cc3)cs2)nc2cc(C(F)(F)F)ccc21	/	/	/	91*	/	/	50*	27*
CS(=O)(=O)N1CCC(C(=O)Nc2cc(Cl)cc(Cl)c2)CC1	8	-2	88	5	-4	1	/	/
O=c1c(-c2ccco2)[n+]([O-])c2ccccc2n1OCc1ccccc1F	3	1	82	9	-7	3	/	/
Cn1c2ccccc2c(=O)c2ccc(NCCc3cccs3)cc21	/	/	/	111*	/	/	-2	113*
Nc1ccc2nc(-c3ccc(Cl)cc3)[nH]c2c1	-28	-89	/	167*	-10	-30	111*	33*
O=c1c2c(nc3c(-c4cccc5ccccc45)c[nH]n13)CCC2	10	3	94	17	2	1	/	/
Cc1ccc(CNC(=O)CN(C(=O)C2(C)CC(=O)N=C3C=CC=CN32)c2cccc(C)c2C)cc1 (stereo unspecified)	/	/	/	0	/	/	/	/
O=C(Nc1ccc(NC(=O)c2cccs2)cc1Cl)c1ccco1	2	-10	94	-7	-6	-4	/	/
CCc1cc(=O)oc2cc(OC(=O)c3ccco3)ccc12	/	/	/	2	/	/	/	/
N/C(=N\OC(=O)c1cccc2ccccc12)c1cccnc1	8	2	136*	85*	-1	-8	55*	15*
O=C(Nc1ccccc1C(=O)NCCc1ccccc1)c1ccco1	9	1	126	110*	-1	-3	102*	42*
CCOC(=O)c1c(N/N=C/c2ccncc2)n[nH]c1C	8	-7	93	97*	5	-4	66*	15*
C=CCNc1nc(N)c(C(=O)Nc2cc(C)on2)s1	3	8	104	40	-4	-7	/	/
CCSc1ccc2cc(OC)ccc2[n+]1CC	4	2	106	1	-1	-14	/	/
CCc1[nH]nc(C(=O)N/N=C/c2ccncc2)c1C	/	/	/	44	/	/	/	/
COc1ccc(NC(=O)Nc2nnc(-c3cccs3)s2)cc1	15	1	/	90*	3	3	102*	37*
Clc1nc2ccccc2cc1/C=N/Nc1nc2ccccc2[nH]1	2	-37	108	83*	-1	-3	73*	21*
C=CCCC(=O)Nc1nc(C)c(-c2csc(Nc3cc(OC)ccc3OC)n2)s1	-2	/	87	117*	-4	-2	69*	62*
CCn1cnc2cc(NCc3ccc(Cl)cc3)ccc21	/	/	/	99*	/	/	98*	32*
COc1ccc(C(=O)c2oc3ccccc3c2NC(C)=O)cc1	10	7	77	173*	2	5	148*	14*
c1ccc2c(c1)CCN(c1nc3ccccc3n3cnnc13)C2	7	-16	132	86*	0	-4	66*	19*
Cc1ccc(C(=O)N/N=C/c2ccc3c(c2)OCO3)o1	5	-13	131	142*	0	-6	98*	21*
